Source: PubChem BioAssay
This is a sample that favours compounds with a hit; in the whole collection about 0.89% have one here.
NTR1 agonist – activates human neurotensin receptor 1; P30989; NTR1-U2OS beta-arrestin-GFP spot imaging, agonist mode; activation, % at 20 µM; hit rate 0.17% among 330,000; AID 493036;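 active = activation at or above 40% of the spot to cytoplasm intensity ratio, with at least 20 cells analyzed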;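 also: 0% = DMSO without peptide and 100% = 100 nM NTR1 peptide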
Target sequence (P30989 whole entry, looked up): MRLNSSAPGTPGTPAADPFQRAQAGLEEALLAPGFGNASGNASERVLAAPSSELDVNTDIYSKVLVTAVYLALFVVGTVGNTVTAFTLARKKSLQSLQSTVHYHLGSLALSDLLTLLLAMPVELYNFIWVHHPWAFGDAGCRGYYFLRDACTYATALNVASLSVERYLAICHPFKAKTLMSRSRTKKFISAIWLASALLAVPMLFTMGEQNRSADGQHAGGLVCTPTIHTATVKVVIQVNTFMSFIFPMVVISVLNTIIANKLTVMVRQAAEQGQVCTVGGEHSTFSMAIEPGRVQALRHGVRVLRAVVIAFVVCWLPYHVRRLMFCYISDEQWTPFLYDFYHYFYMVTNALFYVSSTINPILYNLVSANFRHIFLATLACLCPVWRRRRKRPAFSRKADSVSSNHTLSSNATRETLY
XiGFP reactiv – X-chromosome reactivation activator. XiGFP mouse fibroblasts, % GFP-positive cells imaging, 3 d; cells co-treated with 5-aza-dC sensitizer; scaled so ellipticine positive control = 100%. hit rate 0.055% among 360,000. activation, % at 7.58 µM;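 active = mean normalized replicate activation at least 10% and every replicate at or above 10%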;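 also: 0% = median of on-plate neutral control wells and 100% = ellipticine 6 µM median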
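material = 68-5-11 XiGFP fibroblast line | medium = DMEM plus 5-aza-dC sensitizer | schedule = 3 days compound exposure | benchmarks = positive control ellipticine, 6 µM final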
MIN6 prolif-1 – inducers of beta-cell replication in MIN6 cells; hit rate 0.29% among 330,000; MIN6 cells proliferation, ATPlite luminescence, 48 h; cells starved in 0.2% serum; 100% = growth in 10% serum; AID 2380; proliferation, % at 10 µM;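 active = compounds whose signal lies at least 3.5 SD above the mean of all wells on their plate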;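 also: 0% = DMSO-treated cells in low-serum medium and 100% = 10% serum control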
V-ATPase pH – alters yeast V-ATPase proton transport | AID 504577 | response, % at 10 µM | S. cerevisiae, pHLuorin cytosolic pH fluorescence | hit rate 0.37% among 350,000; in the data active = response mostly above about 7.3%, no sharp cut-off; inactive = mostly below about 5.4%; also: actives read high
Arrestin-AP2 inh – blocks beta-arrestin peptide binding to AP2 adaptin; hit rate 0.31% among 340,000; inhibition, % at 10 µM; AID 504490; FITC-arrestin peptide / GST-AP2 beads, flow cytometry; AP2 beta2 appendage carries R879A mutation;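 active = inhibition above a set limit, near 3 SD of compounds lacking own fluorescence, cut at about 54% in these data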;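 also: plate controls were DMSO wells for no effect and 5 µM unlabelled arrestin peptide for full effect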
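Assay system: GST-AP2 R879A bound to glutathione beads, E. coli-expressed; Medium: PBS with 0.05% Tween 20 and 0.1% BSA; Also added: fluorescein-tagged arrestin peptide at 50 nM final; Timing: 12 min plus 1 h, RT; Measured by: flow cytometry, FL1 (488/535 nm); Evaluation: percent drop in bead-associated FITC signal.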
T cell modulator – modulates CD8 T cell binding to vesicles | 2C CD8+ T cell-vesicle binding, flow cytometry; active compounds read low | hit rate 0.068% among 330,000 | response (vesicle binding), % at 7 µM | AID 2052;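 active = response, share of CD8 T cells binding vesicles, and their 90th percentile fluorescence all below set limits, cut at about 80% in these data, passing the limit was not always enough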;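 also: values below 100% mean blocked vesicle binding to the CD8+ T cells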
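Benchmarks: naked versus QL9-loaded vesicles / Assay system: purified 2C TCR transgenic mouse naive CD8+ T cells / Technique: high-throughput flow cytometry with anti-B7-1 and anti-CD8 staining / Timing: Cell–vesicle co-incubation 1.5 h at 37 °C, staining 20 min on ice / Read-out: percent CD8+ FL2 mean versus row control / Probe or stimulus: QL9-loaded Drosophila micro-vesicles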
MIN6 prolif-2 – MIN6 beta-cell replication induction, confirmed; shares compounds with MIN6 prolif-1; MIN6 beta-cell proliferation, ATPlite luminescence, 48 h; cells kept in 0.2% serum; scaled between 0.2% and 10% serum; proliferation increase, % at 50 µM; 920 tested, under 10 active; AID 463095;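 active = proliferation increase above 40% at any of the four tested concentrations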
* = called active by the depositor; · = not tested or not shown.

SMILES	NTR1 agonist	XiGFP reactiv	MIN6 prolif-1	V-ATPase pH	Arrestin-AP2 inh	T cell modulator	MIN6 prolif-2
C[C@@H]1CN([C@H](C)CO)C(=O)c2cccc(NC(=O)Nc3ccc(C(F)(F)F)cc3)c2O[C@H]1CN(C)C(=O)Nc1ccc2c(c1)OCO2	·	-1	·	·	·	·	·
C[C@@H]1CN([C@@H](C)CO)S(=O)(=O)c2ccc(/C=C/c3ccccc3)cc2O[C@H]1CN(C)C(=O)c1ccncc1	·	0	·	·	·	·	·
O=C(N/N=C/c1cc([N+](=O)[O-])cc([N+](=O)[O-])c1O)/C(=C\c1cccs1)NC(=O)c1ccccc1	-2	0	0.0*	-1	19	321	-4
C/C(=N/NC(=O)Nc1ccccc1)c1ccc(C)cc1	1	0	0	0	6	222	·
C[C@H](CO)N1C[C@H](C)[C@@H](CN(C)Cc2ccc(C(=O)Nc3ccccc3N)cc2)Oc2ccc(NC(=O)c3ccncc3)cc2C1=O	·	-1	·	·	·	·	·
O=C(c1ccc(Br)c([N+](=O)[O-])c1)N1CCN(Cc2ccccc2)CC1	0	0	-4	-1	0	179	·
Cc1c(-c2ccccc2)[n+](=O)c2c(n1[O-])CCC2	-4	·	8.9*	1	1	412	-2
CCOC(=O)c1sc2nc[nH]c(=O)c2c1C	0	·	4	-50	-62	96	·
CC(=O)c1ccc(OCC(=O)NC2CCS(=O)(=O)C2)cc1 (centres undefined)	-1	·	5.0*	0	-4	302	0
CCOC(=O)C1=C(COC(=O)c2ccccc2[N+](=O)[O-])NC(=O)NC1C (centres undefined)	-1	0	6	0	0	449	·
Cc1cc(NS(=O)(=O)c2ccc(NC(=O)CSc3nnc(-c4ccco4)n3C)cc2)nc(C)n1	1	0	5.8*	-3	17	369	2
c1cncc(CNc2ncnc3ccc(-c4ccoc4)cc23)c1	0	0	16*	1	7	86	1
CCOC(=O)c1c(NC(=O)C2CCN(S(=O)(=O)c3cccs3)CC2)sc(C)c1C	1	·	1	1	-6	492	·
COc1ccc(CCN(Cc2ccccn2)C(=S)Nc2cccc(C)c2)cc1OC	0	0	8.7*	-4	15	309	-6
O=C(NCC1CCCO1)c1ccccc1OCc1ccc(Cl)cc1 (centres undefined)	1	0	15*	4	8	276	-4
COc1ccc(NC(=O)Nc2ccc3c(c2)C(=O)N([C@H](C)CO)C[C@@H](C)[C@H](CN(C)S(=O)(=O)c2cn(C)cn2)OCCCC[C@H](C)O3)cc1	·	0	·	·	·	·	·
O=C(NCCc1ccc(C(F)(F)F)cc1)C1CCC(=O)N(CCc2cccc(F)c2)C1 (centres undefined)	-1	0	-3	-3	-11	269	·
Cn1c(=O)c2cn(-c3ccccc3)cc2n(C)c1=O	-2	·	5.4*	-5	4	286	1
Cc1c(NS(=O)(=O)c2cccc(C(=O)O)c2)c(=O)n(-c2ccccc2)n1C	0	0	4.9*	-2	-4	263	-4
CCCNC(=O)c1n[nH]c(=O)c2ccccc12	-1	·	5.6*	-3	-8	255	2
COC(=O)N[C@H](CC(C)=O)c1ccccc1	0	·	12*	·	·	·	0
CC=Cc1ccc2n(c1=O)C[C@@H]1[C@@H](CO)[C@H](C(=O)N(C)C)N(CC3CC3)[C@H]21 (mixture of isomers)	·	0	·	·	·	·	·
Cc1ccc(S(=O)(=O)N(C)C[C@@H]2Oc3ccc(NC(=O)CCCCCC(=O)Nc4ccccc4N)cc3C(=O)N([C@@H](C)CO)C[C@@H]2C)cc1	·	-1	·	·	·	·	·
O=C1CSC(c2ccc(Cl)cc2)N1Nc1nc(N2CCOCC2)nc(N2CCOCC2)n1 (centres undefined)	0	0	9.7*	-2	-2	376	-4
Cc1ccc2cc(CN(Cc3ccco3)C(=O)NC3CCCCC3)c(=O)[nH]c2c1C	2	·	-4	3	12	452	·
SMILES	NTR1 agonist	XiGFP reactiv	MIN6 prolif-1	V-ATPase pH	Arrestin-AP2 inh	T cell modulator	MIN6 prolif-2
Cc1cc(C)c(C#N)c(SCc2ccc(C#N)cc2)n1	3	·	12*	1	3	204	-2
CN(C)C(=O)C[C@@H]1CC[C@H]2[C@@H](COc3ccc(NC(=O)C4CC4)cc3C(=O)N2C)O1	·	0	·	·	·	·	·
O=C(c1ccc(N2CCOCC2)c([N+](=O)[O-])c1)N1CCN(Cc2ccccc2)CC1	-1	0	5.8*	3	4	144	-2
O=C(COC(=O)C1(c2ccccc2F)CCCC1)NCc1ccc2c(c1)OCO2	0	0	1	-1	30	388	·
COc1cccc(-c2ccc3c(c2)O[C@@H](CN(C)C(=O)C2CCC2)[C@H](C)CN([C@@H](C)CO)S3(=O)=O)c1	·	-1	·	·	·	·	·
C[C@@H]1CN([C@@H](C)CO)C(=O)c2cc(C#CC3CC3)cnc2O[C@H]1CN(C)Cc1ccccn1	·	-1	·	·	·	·	·
CCNC(=O)N(CC)C[C@H]1N[C@@](C)(C(=O)OC)[C@H]2C(=O)N(Cc3ccccc3)C(=O)[C@@H]12	1	0	1	-3	-7	304	·
Cc1cccc(-c2c3c(=O)n(C)c(=O)n(C)c3c3cccnn23)c1	0	·	9.0*	-3	27	237	-2
Cc1nc(N)c(C#N)c(-c2cccnc2)c1C	-1	·	9.6*	-1	40	597	10
O=C(NCC1CCCCC1)[C@H]1[C@H](CO)[C@H]2Cn3c(ccc(C4=CCCC4)c3=O)[C@@H]1N2C(=O)CC1CC1	·	0	·	·	·	·	·
C[C@H](CO)N1C[C@H](C)[C@H](CN(C)C(=O)Nc2cccc3ccccc23)Oc2ccc(NC(=O)Nc3ccc4c(c3)OCO4)cc2C1=O	·	1	·	·	·	·	·
Cn1c(=O)c2cc(S(=O)(=O)NC(Cc3ccccc3)C(=O)NCc3ccco3)ccc2n(C)c1=O (centres undefined)	3	0	-1	6	11	682	·
COc1ccc(S(=O)(=O)N2CCCCCC2)cc1C(=O)NCc1ccco1	0	0	-3	1	4	156	·
CN(C)C(=O)[C@@H]1[C@@H](CO)[C@@H]2Cn3c(ccc(-c4cncnc4)c3=O)[C@H]1N2C(=O)NC1CCCC1	·	0	·	·	·	·	·
COc1ccccc1S(=O)(=O)N[C@H]1C=C[C@H](CC(=O)NCc2cc(F)cc(F)c2)O[C@H]1CO	·	0	·	·	·	·	·
Cc1ccc(C(=O)NCCN2CCOCC2)c(Cl)c1	0	0	6.0*	3	-5	487	-1
Nn1cnc2c(c1=O)C1(CCCCC1)Cc1ccccc1-2	5	0	-1	-4	7	78	·
CN1CCN(c2nc(C#N)cc(-c3ccccc3)n2)CC1	3	·	9.8*	-3	30	422	-5
COc1nc(N)nc(N)c1NS(=O)(=O)c1ccc(C)cc1	-1	0	9.8*	0	-2	219	0
